{"data": "Measured values from different studies", "target": "Muscarinic acetylcholine receptor M1 (CHRM1, Homo sapiens, UniProt P11229)", "concentration": "10 µM", "Sequence (P11229 1-460, as in one of the studies)": "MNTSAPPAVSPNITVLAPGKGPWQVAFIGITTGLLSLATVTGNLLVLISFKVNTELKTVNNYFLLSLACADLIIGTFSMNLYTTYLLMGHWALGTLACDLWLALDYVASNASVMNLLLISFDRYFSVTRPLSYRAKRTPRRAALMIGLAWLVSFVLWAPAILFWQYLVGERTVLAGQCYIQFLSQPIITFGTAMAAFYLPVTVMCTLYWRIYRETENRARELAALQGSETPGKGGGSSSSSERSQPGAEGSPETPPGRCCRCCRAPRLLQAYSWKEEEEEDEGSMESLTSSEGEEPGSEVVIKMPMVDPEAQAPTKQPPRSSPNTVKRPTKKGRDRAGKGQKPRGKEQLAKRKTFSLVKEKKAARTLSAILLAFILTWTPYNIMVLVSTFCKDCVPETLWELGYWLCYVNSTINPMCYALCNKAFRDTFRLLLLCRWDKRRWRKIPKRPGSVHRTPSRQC", "note": "Protocols differ between the studies behind these lines."}
{"SMILES": "c1ccc(C(NCCNC(c2ccccc2)c2ccccc2)c2ccccc2)cc1", "test": "cell-free assay", "inhibition [%]": 21}
{"SMILES": "COc1ccc2cc(OCC3(C(=O)O)CN(C(=O)c4ccc(F)cc4)C3)ccc2c1", "test": "ligand displacement", "inhibition [%]": -0.03}
{"SMILES": "CC(C)N1CCC[C@H]1CNC(=O)c1cn(C2CCCC2)c(=O)c2c1c1ccccc1n2C", "test": "ligand displacement, radioligand", "inhibition [%]": -1}
{"SMILES": "CCN(CC)CCCC[C@H](NC(=O)[C@H](CC(C)C)NC(=O)[C@H](C)NC(=O)[C@H](Cc1ccccc1)NC(=O)c1ccc(C(C)(C)C)cc1)C(=O)N[C@@H](CO)C(=O)OC", "test": "ligand displacement, radioligand", "inhibition [%]": 1}
{"SMILES": "CN1CC[C@]2(C)c3cc(OC(=O)Nc4ccccc4)ccc3N(C)[C@H]12", "test": "ligand displacement, radioligand", "inhibition [%]": 0}
{"SMILES": "C[C@H](C(=O)N[C@H]1COc2ccccc2[C@@H]1S(C)(=O)=O)c1ccc(F)cc1", "test": "cell-free assay", "inhibition [%]": -7}
{"SMILES": "Clc1ccc2c(C3CCN(CCc4c[nH]c5ccccc45)CC3)c[nH]c2c1", "test": "ligand displacement, radioligand", "inhibition [%]": 31}
{"SMILES": "COCc1c(-c2cc3cc(C)cc(OC)c3s2)c2c(N)ncnn2c1CN1CCNC(=O)C1", "test": "ligand displacement, radioligand", "inhibition [%]": 6}
{"SMILES": "CS(=O)(=O)c1cc(C2(NC(=O)c3cncc4c3cnn4-c3ccc(F)cc3)CC2)ccn1", "test": "cell-free assay", "inhibition [%]": -14.8}
